# Assay results reported in ChEMBL document CHEMBL3351311 (ACS Med Chem Lett, 2014).
# Columns and labels:
# [1] = target: T1, cAMP and cAMP-inhibited cGMP 3',5'-cyclic phosphodiesterase 10A (Rattus norvegicus, UniProt Q9QYJ6); experiment: Inhibition of rat PDE10A expressed in Sf9 cells incubated for 60 mins using [3H]-cAMP substrate by scintillation counting method
# T1 sequence (Q9QYJ6 whole entry): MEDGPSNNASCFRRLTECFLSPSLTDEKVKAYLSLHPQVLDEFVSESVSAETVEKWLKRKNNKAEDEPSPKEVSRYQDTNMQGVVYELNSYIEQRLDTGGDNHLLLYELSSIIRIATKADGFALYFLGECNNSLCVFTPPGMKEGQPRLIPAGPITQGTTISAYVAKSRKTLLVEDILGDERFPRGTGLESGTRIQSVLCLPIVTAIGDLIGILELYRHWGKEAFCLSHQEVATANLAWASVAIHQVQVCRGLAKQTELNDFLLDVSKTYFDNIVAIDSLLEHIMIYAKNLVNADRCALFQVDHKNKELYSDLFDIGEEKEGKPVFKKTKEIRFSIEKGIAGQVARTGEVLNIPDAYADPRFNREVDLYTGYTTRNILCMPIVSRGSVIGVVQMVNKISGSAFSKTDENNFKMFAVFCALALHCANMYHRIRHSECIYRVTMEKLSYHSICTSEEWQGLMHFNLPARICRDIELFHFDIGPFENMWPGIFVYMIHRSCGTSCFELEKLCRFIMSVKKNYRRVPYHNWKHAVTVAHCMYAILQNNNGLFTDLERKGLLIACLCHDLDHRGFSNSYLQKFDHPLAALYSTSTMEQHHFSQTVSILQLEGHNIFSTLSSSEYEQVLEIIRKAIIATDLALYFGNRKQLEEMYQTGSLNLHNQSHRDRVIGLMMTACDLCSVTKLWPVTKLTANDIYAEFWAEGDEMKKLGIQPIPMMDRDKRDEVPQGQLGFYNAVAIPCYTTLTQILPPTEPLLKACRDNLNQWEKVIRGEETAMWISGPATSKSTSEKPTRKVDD
# [2] = Drug level in rat brain at 10 mg/kg, po after 30 mins; assay type: ADME, organism-based; design: dose 10 mg/kg, route oral; conditions: read-out: Drug uptake
# [3] = Ratio of drug level in brain to plasma in rat at 10 mg/kg, po after 30 mins; assay type: ADME, organism-based; design: dose 10 mg/kg, route oral; conditions: read-out: BPR
# [4] = Plasma concentration in rat at 10 mg/kg, po after 30 mins; assay type: ADME, organism-based; design: dose 10 mg/kg, route oral
# Phosphodiesterase 6 = experiment: Inhibition of human PDE6AB expressed in Sf9 cells by scintillation counting method
# Method in brief: (§1)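 IC50 values were calculated from experiments each run at eight concentrations.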
# [5] = AUC (0 to infinity) in Sprague-Dawley rat at 2.5 mg/kg, iv; assay type: ADME, organism-based; design: time infinity, dose 2.5 mg/kg, route intravenous; conditions: plasma
# Method in brief: (§2)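 Rats received 2.5 mg/kg i.v. Plasma kinetic parameters (t1/2, Cl, Vdss, AUC0-inf) are reported as mean (SD).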
# [6] = target: cGMP-inhibited 3',5'-cyclic phosphodiesterase 3B (Homo sapiens, UniProt Q13370); experiment: Inhibition of human PDE3B by scintillation counting method; method in brief: as §1
# Chain of cGMP-inhibited 3',5'-cyclic phosphodiesterase 3B (Q13370 whole entry): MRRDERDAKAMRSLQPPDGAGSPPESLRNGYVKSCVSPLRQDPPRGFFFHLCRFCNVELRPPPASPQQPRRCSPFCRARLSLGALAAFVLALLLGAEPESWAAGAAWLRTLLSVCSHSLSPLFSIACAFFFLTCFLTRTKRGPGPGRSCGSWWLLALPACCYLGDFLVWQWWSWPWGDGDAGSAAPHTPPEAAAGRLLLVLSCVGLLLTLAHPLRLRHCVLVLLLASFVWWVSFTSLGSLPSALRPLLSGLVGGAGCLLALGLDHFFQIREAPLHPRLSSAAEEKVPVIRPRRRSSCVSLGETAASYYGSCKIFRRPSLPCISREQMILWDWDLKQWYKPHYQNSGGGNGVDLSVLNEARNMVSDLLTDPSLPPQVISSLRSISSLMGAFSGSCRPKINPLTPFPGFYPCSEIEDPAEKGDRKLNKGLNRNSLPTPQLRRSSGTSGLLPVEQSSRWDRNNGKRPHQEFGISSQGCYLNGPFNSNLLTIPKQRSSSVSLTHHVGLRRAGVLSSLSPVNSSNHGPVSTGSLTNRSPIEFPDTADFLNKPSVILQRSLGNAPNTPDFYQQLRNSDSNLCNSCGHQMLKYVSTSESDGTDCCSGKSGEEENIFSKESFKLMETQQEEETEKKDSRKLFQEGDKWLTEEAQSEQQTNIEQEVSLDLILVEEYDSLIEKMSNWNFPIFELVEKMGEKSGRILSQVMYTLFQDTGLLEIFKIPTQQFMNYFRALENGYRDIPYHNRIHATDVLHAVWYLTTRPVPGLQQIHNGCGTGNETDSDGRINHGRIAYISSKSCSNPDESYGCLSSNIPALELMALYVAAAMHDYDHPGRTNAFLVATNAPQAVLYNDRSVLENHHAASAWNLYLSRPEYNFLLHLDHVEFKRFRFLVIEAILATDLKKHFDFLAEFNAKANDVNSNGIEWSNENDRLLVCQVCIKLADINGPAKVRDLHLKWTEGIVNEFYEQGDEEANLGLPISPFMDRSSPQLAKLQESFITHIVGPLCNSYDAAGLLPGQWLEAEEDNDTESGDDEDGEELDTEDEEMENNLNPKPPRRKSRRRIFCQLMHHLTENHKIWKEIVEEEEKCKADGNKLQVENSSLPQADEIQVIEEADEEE
# [7] = Clearance in Sprague-Dawley rat at 2.5 mg/kg, iv; assay type: ADME, organism-based; design: dose 2.5 mg/kg, route intravenous; conditions: in vivo; method in brief: as §2
# [8] = Stability in rat liver microsomes assessed as parent compound remaining after 15 mins; assay type: ADME; conditions: read-out: Stability
# Method in brief: (§3)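 Incubated with human or rat liver microsomes for 15 min. Result is the percent of parent compound remaining.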
# [9] = Unbound fraction in Sprague-Dawley rat plasma at 10 mg/kg, sc; assay type: ADME, organism-based; design: dose 10 mg/kg, route subcutaneous
# Plasma [10] = experiment: Free drug concentration in Sprague-Dawley rat brain at 10 mg/kg, sc after 1 hr; assay type: ADME, organism-based; design: dose 10 mg/kg, route subcutaneous; conditions: in vivo
# Method in brief: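 Free brain level at 1 h after a 10 mg/kg s.c. dose. Total brain concentration was corrected with the measured unbound brain fraction (Fub) and the unbound fraction to plasma proteins (Fup).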
# Rattus norvegicus [11] = experiment: Effect on cAMP levels in Wistar rat striatum at 10 mg/kg, sc after 1 hr; assay type: functional; conditions: route subcutaneous
# [12] = Half life in Sprague-Dawley rat at 2.5 mg/kg, iv; assay type: ADME, organism-based; design: dose 2.5 mg/kg, route intravenous; conditions: in vivo; method in brief: as §2
# [13] = Ratio of drug level in brain to plasma of Sprague-Dawley rat at 10 mg/kg, sc after 4 hrs; assay type: ADME, organism-based; design: dose 10 mg/kg, route subcutaneous; conditions: read-out: BPR
# Method in brief: (§4)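 Male Sprague-Dawley rats, fed (n = 3), dosed 10 mg/kg s.c. at 1 mg/mL in 20% HP-β-CD, pH 7.0. Plasma (ng/mL) and brain (ng/g) levels were measured at 0.5, 1, 2, 4, 7 and 24 h, each with SD. The brain/plasma ratio is computed at each time point.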
# Rattus norvegicus [14] = experiment: In-vivo occupancy at PDE2 in sc dosed Wistar rat brain using [3H]labeled compound in presence of 2.5 mg/kg, sc PDE10 inhibitor MP10; assay type: functional, organism-based; design: dose 2.5 mg/kg, route subcutaneous
# Method in brief: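 Male Wistar rats (n = 3 per dose) were dosed s.c., co-administered with MP10 at 2.5 mg/kg s.c. Ex vivo autoradiography was done on brain slices with the tritiated compound. Occupancy is the inhibition of specific [3H] binding relative to vehicle-treated animals, and ED50 was derived against dose.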
# Cytochrome P450 3A4 = Cytochrome P450 3A4 (Homo sapiens, UniProt P08684); experiment: Inhibition of CYP3A4 in human liver microsomes; assay type: ADME
# Chain of Cytochrome P450 3A4 (P08684 whole entry): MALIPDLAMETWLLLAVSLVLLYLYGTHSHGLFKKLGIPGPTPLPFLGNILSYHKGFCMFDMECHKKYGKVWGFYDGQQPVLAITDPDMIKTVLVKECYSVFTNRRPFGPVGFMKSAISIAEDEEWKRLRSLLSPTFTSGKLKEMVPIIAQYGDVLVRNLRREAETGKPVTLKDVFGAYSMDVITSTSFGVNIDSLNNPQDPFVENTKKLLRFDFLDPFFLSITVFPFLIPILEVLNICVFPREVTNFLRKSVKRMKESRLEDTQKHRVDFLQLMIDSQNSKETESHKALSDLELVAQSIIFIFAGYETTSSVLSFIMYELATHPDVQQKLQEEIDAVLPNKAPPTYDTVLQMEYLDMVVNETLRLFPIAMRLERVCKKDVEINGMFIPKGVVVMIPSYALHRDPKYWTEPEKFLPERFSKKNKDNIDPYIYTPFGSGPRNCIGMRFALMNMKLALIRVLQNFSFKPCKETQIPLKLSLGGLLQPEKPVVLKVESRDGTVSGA
# Method in brief: (§5)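 CYP2C19 and 3A4 were tested in a human liver microsomal CYP inhibition assay, with IC50 determination.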
# Rattus norvegicus [15] = experiment: Increase in cGMP levels in Wistar rat striatum at 10 mg/kg, sc after 1 hr; assay type: functional; conditions: route subcutaneous
# Method in brief: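 Rats were dosed 10 mg/kg s.c., and striatal cGMP was measured 1 h later against vehicle-dosed animals. Five independent experiments were run (n = 4–5 each), reported as % of vehicle with range.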
# [16] = Formulatability in water at pH 3.6; assay type: physicochemical; conditions: read-out: Activity
# Method in brief: (§6)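 Formulatability in mg/mL, tested in three vehicles: water at pH 3.6, 10% β-HP-CD at pH 3.6, and 20% HP-β-CD at pH 7.0.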
# [17] = target: Dual specificity calcium/calmodulin-dependent 3',5'-cyclic nucleotide phosphodiesterase 1A (Homo sapiens, UniProt P54750); experiment: Inhibition of human PDE1A by scintillation counting method; method in brief: as §1
# Chain of Dual specificity calcium/calmodulin-dependent 3',5'-cyclic nucleotide phosphodiesterase 1A (P54750 whole entry): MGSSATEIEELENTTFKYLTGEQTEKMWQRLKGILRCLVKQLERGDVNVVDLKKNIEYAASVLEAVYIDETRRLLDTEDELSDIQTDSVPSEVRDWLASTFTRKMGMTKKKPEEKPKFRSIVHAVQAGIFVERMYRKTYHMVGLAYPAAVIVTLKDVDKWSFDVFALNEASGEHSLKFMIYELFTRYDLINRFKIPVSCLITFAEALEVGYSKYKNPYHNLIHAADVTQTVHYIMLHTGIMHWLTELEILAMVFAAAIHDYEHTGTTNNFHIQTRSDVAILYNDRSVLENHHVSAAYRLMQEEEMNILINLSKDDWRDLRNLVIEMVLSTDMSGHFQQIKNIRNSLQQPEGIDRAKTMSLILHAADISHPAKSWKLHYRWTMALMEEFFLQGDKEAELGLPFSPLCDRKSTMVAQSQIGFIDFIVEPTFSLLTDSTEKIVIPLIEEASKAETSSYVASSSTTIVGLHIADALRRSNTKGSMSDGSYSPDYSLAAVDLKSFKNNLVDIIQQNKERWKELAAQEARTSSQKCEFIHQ
# [18] = target: High affinity 3',5'-cyclic-AMP phosphodiesterase 7A (Homo sapiens, UniProt Q13946)
# Chain of High affinity 3',5'-cyclic-AMP phosphodiesterase 7A (Q13946 whole entry): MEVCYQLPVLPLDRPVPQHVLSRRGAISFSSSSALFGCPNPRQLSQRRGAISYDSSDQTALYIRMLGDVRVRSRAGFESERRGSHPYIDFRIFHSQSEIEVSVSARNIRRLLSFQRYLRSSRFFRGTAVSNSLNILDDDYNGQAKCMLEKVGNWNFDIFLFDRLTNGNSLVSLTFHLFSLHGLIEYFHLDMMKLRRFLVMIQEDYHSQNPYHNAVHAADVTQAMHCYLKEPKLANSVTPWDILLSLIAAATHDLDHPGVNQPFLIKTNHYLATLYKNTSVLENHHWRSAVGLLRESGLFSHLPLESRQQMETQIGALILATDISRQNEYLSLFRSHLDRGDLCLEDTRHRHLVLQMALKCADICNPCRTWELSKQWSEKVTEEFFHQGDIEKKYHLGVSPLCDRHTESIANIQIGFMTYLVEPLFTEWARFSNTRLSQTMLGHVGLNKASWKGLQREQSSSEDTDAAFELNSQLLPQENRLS
# [19] = target: cGMP-specific 3',5'-cyclic phosphodiesterase (Homo sapiens, UniProt O76074); experiment: Inhibition of human PDE5A3 expressed in Sf9 cells by scintillation counting method; method in brief: as §1
# [20] = Ratio of drug level in brain to plasma of Sprague-Dawley rat at 10 mg/kg, sc after 1 hr; assay type: ADME, organism-based; design: dose 10 mg/kg, route subcutaneous; conditions: read-out: BPR; method in brief: as §4
# [21] = Formulatability in 20% beta-HP-CD at pH 7.0; assay type: physicochemical; conditions: read-out: Activity; method in brief: as §6
# [22] = Half life in Sprague-Dawley rat at 10 mg/kg, sc; assay type: ADME, organism-based; design: dose 10 mg/kg, route subcutaneous; conditions: in vivo
# Method in brief: (§7)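 Male Sprague-Dawley rats, fed (n = 3), given 10 mg/kg s.c. as a 1 mg/mL solution in 20% HP-β-CD, pH 7.0. Plasma kinetic parameters are reported as mean (SD).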
# [23] = Tmax in Sprague-Dawley rat at 10 mg/kg, sc; assay type: ADME, organism-based; design: dose 10 mg/kg, route subcutaneous; conditions: in vivo
# Method in brief: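 Fed male Sprague-Dawley rats (n = 3) were dosed subcutaneously at 10 mg/kg, formulated at 1 mg/mL in 20% HP-β-CD, pH 7.0. Plasma kinetics were followed and reported as mean (SD).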
# [24] = Ratio of drug level in brain to plasma of Sprague-Dawley rat at 10 mg/kg, sc after 2 hrs; assay type: ADME, organism-based; design: dose 10 mg/kg, route subcutaneous; conditions: read-out: BPR; method in brief: as §4
# [25] = target: 3',5'-cyclic-AMP phosphodiesterase 4D (Homo sapiens, UniProt Q08499); experiment: Inhibition of human PDE4D by scintillation counting method; method in brief: as §1
# Chain of 3',5'-cyclic-AMP phosphodiesterase 4D (Q08499 whole entry): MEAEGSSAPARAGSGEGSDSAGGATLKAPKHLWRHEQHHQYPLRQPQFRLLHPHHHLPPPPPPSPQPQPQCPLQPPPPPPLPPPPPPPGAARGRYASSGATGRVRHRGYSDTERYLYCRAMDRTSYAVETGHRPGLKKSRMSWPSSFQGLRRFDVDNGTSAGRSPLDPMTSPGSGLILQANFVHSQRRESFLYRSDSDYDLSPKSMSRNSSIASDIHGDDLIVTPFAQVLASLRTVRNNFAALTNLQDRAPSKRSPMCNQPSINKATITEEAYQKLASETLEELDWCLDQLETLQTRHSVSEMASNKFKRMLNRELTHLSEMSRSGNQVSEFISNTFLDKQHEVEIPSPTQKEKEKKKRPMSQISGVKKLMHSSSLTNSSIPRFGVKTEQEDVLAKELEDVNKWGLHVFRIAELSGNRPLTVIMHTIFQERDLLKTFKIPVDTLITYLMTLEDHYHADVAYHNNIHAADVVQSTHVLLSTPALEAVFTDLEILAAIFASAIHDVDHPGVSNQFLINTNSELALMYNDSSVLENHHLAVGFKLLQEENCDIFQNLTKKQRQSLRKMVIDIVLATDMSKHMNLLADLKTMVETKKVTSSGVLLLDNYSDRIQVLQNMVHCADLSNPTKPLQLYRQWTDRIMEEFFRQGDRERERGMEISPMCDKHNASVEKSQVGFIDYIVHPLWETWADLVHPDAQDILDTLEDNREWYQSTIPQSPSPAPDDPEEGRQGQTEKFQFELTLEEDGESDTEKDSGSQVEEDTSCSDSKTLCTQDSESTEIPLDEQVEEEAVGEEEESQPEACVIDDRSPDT
# [26] = target: High affinity cGMP-specific 3',5'-cyclic phosphodiesterase 9A (Homo sapiens, UniProt O76083)
# Chain of High affinity cGMP-specific 3',5'-cyclic phosphodiesterase 9A (O76083 whole entry): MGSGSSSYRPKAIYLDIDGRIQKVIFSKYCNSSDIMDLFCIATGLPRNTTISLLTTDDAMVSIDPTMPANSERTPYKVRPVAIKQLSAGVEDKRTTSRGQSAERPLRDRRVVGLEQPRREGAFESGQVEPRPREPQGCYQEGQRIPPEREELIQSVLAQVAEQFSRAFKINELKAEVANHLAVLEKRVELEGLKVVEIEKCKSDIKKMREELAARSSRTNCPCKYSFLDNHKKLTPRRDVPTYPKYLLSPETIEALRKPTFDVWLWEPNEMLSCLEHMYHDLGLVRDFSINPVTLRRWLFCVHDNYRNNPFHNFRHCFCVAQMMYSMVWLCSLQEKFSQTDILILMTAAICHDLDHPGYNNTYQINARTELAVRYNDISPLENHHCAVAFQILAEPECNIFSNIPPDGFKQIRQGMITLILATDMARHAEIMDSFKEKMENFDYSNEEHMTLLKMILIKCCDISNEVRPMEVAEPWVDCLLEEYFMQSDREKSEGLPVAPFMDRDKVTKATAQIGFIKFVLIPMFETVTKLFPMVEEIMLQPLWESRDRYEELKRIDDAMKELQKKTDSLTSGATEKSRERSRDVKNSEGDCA
# [27] = AUC (0 to infinity) in Sprague-Dawley rat at 10 mg/kg, sc; assay type: ADME, organism-based; design: time infinity, dose 10 mg/kg, route subcutaneous; conditions: plasma; method in brief: as §7
# [28] = Volume of distribution at steady state in Sprague-Dawley rat at 2.5 mg/kg, iv; assay type: ADME, organism-based; design: dose 2.5 mg/kg, route intravenous; conditions: in vivo, read-out: Vdss
# Method in brief: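 Rats received an intravenous injection at 2.5 mg/kg. Plasma kinetics were followed and parameters reported as mean (SD).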
# Brain = experiment: Drug level in Sprague-Dawley rat brain at 10 mg/kg, sc after 24 hrs; assay type: ADME, organism-based; design: dose 10 mg/kg, route subcutaneous; conditions: in vivo, BLD = below limit of detection; method in brief: as §4
# [29] = Cmax in Sprague-Dawley rat at 10 mg/kg, sc; assay type: ADME, organism-based; design: dose 10 mg/kg, route subcutaneous; conditions: in vivo; method in brief: as §7
# [30] = target: Dual 3',5'-cyclic-AMP and -GMP phosphodiesterase 11A (Homo sapiens, UniProt Q9HCR9); experiment: Inhibition of human PDE11A4 expressed in Sf9 cells by scintillation counting method; method in brief: as §1
# Chain of Dual 3',5'-cyclic-AMP and -GMP phosphodiesterase 11A (Q9HCR9 whole entry): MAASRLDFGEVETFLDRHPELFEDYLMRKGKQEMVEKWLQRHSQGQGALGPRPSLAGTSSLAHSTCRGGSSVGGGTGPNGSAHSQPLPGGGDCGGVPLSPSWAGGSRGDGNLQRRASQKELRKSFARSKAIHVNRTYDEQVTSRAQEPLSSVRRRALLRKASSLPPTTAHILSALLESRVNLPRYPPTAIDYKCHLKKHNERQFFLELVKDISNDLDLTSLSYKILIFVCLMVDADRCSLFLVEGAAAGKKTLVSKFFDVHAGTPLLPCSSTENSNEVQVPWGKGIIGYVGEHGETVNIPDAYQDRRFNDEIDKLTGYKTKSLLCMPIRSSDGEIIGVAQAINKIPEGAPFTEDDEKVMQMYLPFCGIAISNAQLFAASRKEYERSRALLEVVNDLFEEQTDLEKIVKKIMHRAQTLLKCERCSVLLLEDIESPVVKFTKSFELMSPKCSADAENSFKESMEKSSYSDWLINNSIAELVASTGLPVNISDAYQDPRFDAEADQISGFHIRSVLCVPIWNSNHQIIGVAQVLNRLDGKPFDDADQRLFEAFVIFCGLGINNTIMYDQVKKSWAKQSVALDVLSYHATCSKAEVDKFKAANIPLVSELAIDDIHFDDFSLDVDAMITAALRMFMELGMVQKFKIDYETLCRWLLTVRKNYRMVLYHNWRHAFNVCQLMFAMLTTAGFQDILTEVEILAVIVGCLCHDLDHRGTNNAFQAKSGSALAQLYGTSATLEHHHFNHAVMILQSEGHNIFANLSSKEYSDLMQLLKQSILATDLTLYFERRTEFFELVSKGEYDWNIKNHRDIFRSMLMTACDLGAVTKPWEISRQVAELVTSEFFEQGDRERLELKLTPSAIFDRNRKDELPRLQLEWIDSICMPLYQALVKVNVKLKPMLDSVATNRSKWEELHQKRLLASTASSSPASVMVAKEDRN
# Plasma [31] = experiment: Plasma concentration in Sprague-Dawley rat at 10 mg/kg, sc after 24 hrs; assay type: ADME, organism-based; design: dose 10 mg/kg, route subcutaneous; conditions: in vivo, BLD = below limit of detection; method in brief: as §4
# [32] = Unbound fraction in Sprague-Dawley rat brain at 10 mg/kg, sc; assay type: ADME, organism-based; design: dose 10 mg/kg, route subcutaneous
# Salmonella typhimurium = experiment: Mutagenicity in Salmonella typhimurium at <125 ug/mL by Ames-2 test; assay type: toxicity, organism-based; conditions: salmonella enterica subsp. enterica serovar typhimurium
# Method in brief: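 In vitro colorimetric bacterial mutagenicity assay, adapted from the AMESII Mutagenicity Assay kit.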
# [33] = Ratio of drug level in brain to plasma of Sprague-Dawley rat at 10 mg/kg, sc after 0.5 hrs; assay type: ADME, organism-based; design: dose 10 mg/kg, route subcutaneous; conditions: read-out: BPR; method in brief: as §4
# Cytochrome P450 2C19 = Cytochrome P450 2C19 (Homo sapiens, UniProt P33261); experiment: Inhibition of CYP2C19 in human liver microsomes; assay type: ADME; method in brief: as §5
# [34] = Formulatability in 10% beta-HP-CD at pH 3.6; assay type: physicochemical; conditions: read-out: Activity; method in brief: as §6
# [35] = Ratio of drug level in brain to plasma of Sprague-Dawley rat at 10 mg/kg, sc after 7 hrs; assay type: ADME, organism-based; design: dose 10 mg/kg, route subcutaneous; conditions: read-out: BPR; method in brief: as §4
# [36] = Stability in human liver microsomes assessed as parent compound remaining after 15 mins; assay type: ADME; conditions: read-out: Stability; method in brief: as §3
# [37] = Selectivity index, ratio of IC50 for rat PDE10A to IC50 for human PDE2A
structure (smiles),measurement,setting,value
Cc1nc2ccc(CN3CCOCC3)cc2n2c(-c3cncc(OC(C)C)c3)nnc12,IC50,[1],> 10000 nM
COc1ccc(Cc2nn3c([C@@H](CCCc4ccccc4)[C@@H](C)O)nc(C)c3c(=O)[nH]2)cc1OC,concentration at 0.5 h,[2],3.6 ng/g
same,Kp at 0.5 h,[3],0.05
same,concentration at 0.5 h,[4],72.9 ng/mL
CCCCOc1cncc(-c2nnc3c(C)nc4ccc(CN5CCOCC5)cc4n23)c1,IC50,Phosphodiesterase 6,> 10 µM
same,AUC(0-inf),[5],305 ng·h/mL
same,IC50,[6],> 10 µM
same,clearance,[7],130 mL/min/kg
same,remaining at 0.25 h,[8],0%
same,fraction unbound,[9],0.31
same,Drug uptake(free),Plasma [10],67 nM
same,Activity,Rattus norvegicus [11],109%
same,half-life,[12],18.6 min
same,Kp at 4 h,[13],1.1
same,EC50,Rattus norvegicus [14],21 nM
same,ED50,"Rattus norvegicus [14]; sc, route subcutaneous",4.3 mg/kg
same,IC50,Cytochrome P450 3A4,> 10 µM
same,Activity,Rattus norvegicus [15],251%
same,solubility,[16],4000 µg/mL
same,IC50,[17],> 10 µM
same,IC50,[18],> 10 µM
same,IC50,[19],> 10 µM
same,Kp at 1 h,[20],1.1
same,solubility,[21],16 mg/mL
same,half-life,[22],60 min
same,Tmax,[23],40.2 min
same,Kp at 2 h,[24],1.1
same,IC50,[25],> 10 µM
same,IC50,[26],> 10 µM
same,AUC(0-inf),[27],1670 ng·h/mL
same,Vd,[28],2.7 L/kg
same,Drug uptake,Brain,BLD
same,Cmax,[29],658 ng/mL
same,IC50,[30],2140 nM
same,Cp,Plasma [31],BLD
same,fraction unbound,[32],0.14
same,Activity,Salmonella typhimurium,Non-toxic
same,Kp at 0.5 h,[33],1.4
same,IC50,Cytochrome P450 2C19,> 10 µM
same,solubility,[34],15 mg/mL
same,Kp at 7 h,[35],0.93
same,remaining at 0.25 h,[36],0%
COc1ccc(Cl)c(-c2nnc3c(C)nc4ccc(CN5CCOCC5)cc4n23)c1,IC50,[1],106 nM
Cc1nc2ccc(CN3CCOCC3)cc2n2c(-c3ccccc3Cl)nnc12,Ratio IC50,[37],13
